Measured values taken from article PMC10753860 (European journal of medicinal chemistry, 2023).

Tests used:
[1] = tested on: HBV replication in AML12HBV10 cells; assay: Antiviral dot blot hybridization assay of HBV DNA in AML12HBV10 cells; assay type: cell-based, hepatitis B virus (mouse hepatocyte-derived cell line)
[2] = tested on: HBV capsid assembly and pgRNA encapsidation in AML12HBV10 cells; assay: Mode of action study in AML12HBV10 cells; assay type: cell-based, hepatitis B virus (mouse hepatocyte-derived cell line); conditions: 2 days, ETV 1 μM; for amount of total viral RNA / amount of core protein / amount of encapsidated pgRNA / viral DNA replication intermediates: 17 or 18 1 or 5 μM; for amount of total viral RNA / amount of encapsidated pgRNA: Northern blot; for amount of core protein: Western blot; for amount of encapsidated pgRNA / viral DNA replication intermediates: Bay 41-4109 2 μM, DVR-23 5 μM; for viral DNA replication intermediates: Southern blot
Procedure, shortened: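 Mouse hepatocyte-derived AML12HBV10 cells carry a tetracycline-inducible, envelope-deficient HBV genome. They were seeded in 24-well plates, kept with tet (negative control) or without it for 24 h, then DMSO- or compound-treated for 48 h. Read-outs: total RNA and encapsidated pgRNA by Northern blot (rRNA loading); Cp by Western blot with antibody to its C-terminal 14 residues (β-actin loading); capsids and core DNA by native agarose particle gel.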

[3] = tested on: HBV replication in AML12HBV10 cells; conditions: HBV AML12HBV10 cell line; cited from earlier work

SMILES: O=C(Nc1ccc(F)c(Cl)c1)C1CCNc2ccccc21 (stereo not drawn) [Compound 23, N-(3-chloro-4-fluorophenyl)-1,2,3,4-tetrahydroquinoline-4-carboxamide]
- anti-HBV activity (in words) ([1]; AML12HBV10 cells): loss of activity

SMILES: O=C(Nc1cccc(Cl)c1)N1c2ccccc2NCC1CN1CCC(F)(F)CC1 (stereo not drawn) [Compound 89, N-(3-chlorophenyl)-2-((4,4-difluoropiperidin-1-yl)methyl)-3,4-dihydroquinoxaline-1(2H)-carboxamide]
- anti-HBV activity (in words) ([1]; AML12HBV10 cells): moderate sub-micromolar

SMILES: O=C1CN(C(=O)Nc2ccc(F)c(Cl)c2)c2ccccc2N1 [Compound 29, N-(3-chloro-4-fluorophenyl)-3-oxo-3,4-dihydroquinoxaline-1(2H)-carboxamide]
- anti-HBV activity (in words) ([1]; AML12HBV10 cells): inactive

SMILES: O=C(Nc1ccc(F)c(Cl)c1)N1CCNc2ccccc21 [Compound 17, N-(3-chloro-4-fluorophenyl)-3,4-dihydroquinoxaline-1(2H)-carboxamide]
- amount of total viral RNA [2]: did not alter
- amount of core protein [2]: did not alter
- amount of encapsidated pgRNA [2]: drastically reduced
- viral DNA replication intermediates [2]: drastically reduced

SMILES: O=C(Nc1ccc(F)c(C(F)F)c1)N1CCNc2ccccc21 [Compound 35, N-(3-(difluoromethyl)-4-fluorophenyl)-3,4-dihydroquinoxaline-1(2H)-carboxamide]
- anti-HBV activity (in words) ([1]; AML12HBV10 cells): improved the potencies

SMILES: O=C(Cc1ccc(F)c(Cl)c1)N1CCNc2ccccc21 [Compound 45, 2-(3-chloro-4-fluorophenyl)-1-(3,4-dihydroquinoxalin-1(2H)-yl)ethanone]
- anti-HBV activity (in words) ([1]; AML12HBV10 cells): loss of activity

SMILES: O=C(Nc1ccc(F)c(Cl)c1)N1c2ccccc2NCC1CN1CCOCC1 (stereo not drawn) [Compound 71, N-(3-chloro-4-fluorophenyl)-2-(morpholinomethyl)-3,4-dihydroquinoxaline-1(2H)-carboxamide]
- anti-HBV activity (in words) ([1]; AML12HBV10 cells): reduced the activity significantly

SMILES: CC1(C)CCN(CC2CNc3ccccc3N2C(=O)Nc2ccc(F)c(Cl)c2)CC1 (stereo not drawn) [Compound 76, N-(3-chloro-4-fluorophenyl)-2-((4,4-dimethylpiperidin-1-yl)methyl)-3,4-dihydroquinoxaline-1(2H)-carboxamide]
- anti-HBV activity (in words) ([1]; AML12HBV10 cells): loss of activity

SMILES: CCC(C)NS(=O)(=O)c1ccc(F)c(C(=O)Nc2ccc(F)c(F)c2)c1 (stereo not drawn) [DVR-23]
- amount of encapsidated pgRNA [2]: significantly reduced
- viral DNA replication intermediates [2]: viral DNA replication was inhibited

SMILES: O=C(Nc1ccc(F)c(Cl)c1)N1c2ccccc2NCC1c1ccccc1 (stereo not drawn) [Compound 74, N-(3-chloro-4-fluorophenyl)-2-phenyl-3,4-dihydroquinoxaline-1(2H)-carboxamide]
- anti-HBV activity (in words) ([1]; AML12HBV10 cells): sub-micromolar activity

SMILES: N#Cc1cc(NC(=O)N2c3ccccc3NCC2CN2CCC(F)(F)CC2)ccc1F (stereo not drawn) [Compound 86, N-(3-cyano-4-fluorophenyl)-2-((4,4-difluoropiperidin-1-yl)methyl)-3,4-dihydroquinoxaline-1(2H)-carboxamide]
- EC50 ([1]; Hepatitis B virus, AML12HBV10, in Mus musculus): ~100 nM

SMILES: O=C(Nc1ccc(F)c(Cl)c1)N1CCc2ccccc21 [Compound 30, N-(3-chloro-4-fluorophenyl)indoline-1-carboxamide]
- anti-HBV activity (in words) ([1]; AML12HBV10 cells): maintained activity

SMILES: O=C(Nc1cc(F)c(F)c(F)c1)N1CCN(C(=O)Nc2ccc(F)c(Cl)c2)c2ccccc21 [Compound 95, N^1-(3-chloro-4-fluorophenyl)-N^4-(3,4,5-trifluorophenyl)-2,3-dihydroquinoxaline-1,4-dicarboxamide]
- anti-HBV activity (in words) ([1]; AML12HBV10 cells): sub-micromolar activities

SMILES: O=C(Nc1ccc(F)c(Cl)c1)N1CCN(C(=O)Nc2ccc(F)c(Cl)c2)c2ccccc21 [Compound 18, N^1,N^4-bis(3-chloro-4-fluorophenyl)-2,3-dihydroquinoxaline-1,4-dicarboxamide]
- amount of total viral RNA [2]: did not alter
- amount of core protein [2]: did not alter
- amount of encapsidated pgRNA [2]: drastically reduced
- viral DNA replication intermediates [2]: drastically reduced

SMILES: O=C(Nc1ccc(F)c(Cl)c1)N1CCN(C(=O)Nc2cc(Cl)c(F)cc2F)c2ccccc21 [Compound 96, N^1-(5-chloro-2,4-difluorophenyl)-N^4-(3-chloro-4-fluorophenyl)-2,3-dihydroquinoxaline-1,4-dicarboxamide]
- anti-HBV activity (in words) ([1]; AML12HBV10 cells): sub-micromolar activities

SMILES: O=S(=O)(Nc1ccc(F)c(Cl)c1)N1CCNc2ccccc21 [Compound 26, N-(3-chloro-4-fluorophenyl)-3,4-dihydroquinoxaline-1(2H)-sulfonamide]
- anti-HBV activity (in words) ([1]; AML12HBV10 cells): loss of activity

SMILES: C=C1[C@H](CO)[C@@H](O)C[C@@H]1n1cnc2c(=O)[nH]c(N)nc21 [ETV, Entecavir]
- amount of total viral RNA [2]: did not alter
- amount of core protein [2]: did not alter
- amount of encapsidated pgRNA [2]: did not alter
- viral DNA replication intermediates [2]: drastically reduced
- amount of capsid-associated viral DNA ([2]; particle gel assay): drastically reduced

SMILES: O=C(Nc1ccc(F)c(Cl)c1)N1CCCc2ccccc21 [Compound 27, N-(3-chloro-4-fluorophenyl)-3,4-dihydroquinoline-1(2H)-carboxamide]
- reduction of activity relative to 17 ([1]; AML12HBV10 cells, replacement of 4-N with CH2): 3 fold

SMILES: COC(=O)C1=C(C)NC(c2ncc(F)cc2F)=N[C@H]1c1ccc(F)cc1Cl [Bay 41-4109]
- amount of encapsidated pgRNA [2]: significantly reduced
- viral DNA replication intermediates [2]: viral DNA replication was inhibited

SMILES: O=C(Nc1ccc(F)c(Cl)c1)N1CCCCc2ccccc21 [Compound 32, N-(3-chloro-4-fluorophenyl)-2,3,4,5-tetrahydro-1H-benzo[b]azepine-1-carboxamide]
- anti-HBV activity (in words) ([1]; AML12HBV10 cells): diminished the activity

SMILES: O=C(Nc1ccc(F)c(C(F)(F)F)c1)N1c2ccccc2NCC1CN1CCC(F)(F)CC1 (stereo not drawn) [Compound 87, 2-((4,4-difluoropiperidin-1-yl)methyl)-N-(4-fluoro-3-(trifluoromethyl)phenyl)-3,4-dihydroquinoxaline-1(2H)-carboxamide]
- anti-HBV activity (in words) ([1]; AML12HBV10 cells): moderate sub-micromolar

SMILES: O=C(Nc1ccc(F)c(Cl)c1)N1CC(CN2CCC(F)(F)C2)N(C(=O)Nc2ccc(F)c(Cl)c2)c2ccccc21 (stereo not drawn) [Compound 97, N^1,N4-bis(3-chloro-4-fluorophenyl)-2-((3,3-difluoropyrrolidin-1-yl)methyl)-2,3-dihydroquinoxaline-1,4-dicarboxamide]
- anti-HBV activity (in words) ([1]; AML12HBV10 cells): did not help to improve the activity significantly

SMILES: O=C(Nc1ccc(F)c(Cl)c1)N1CCN[C@H]2CCCC[C@H]21 (relative stereo) [Compound 34, Cis-N-(3-chloro-4-fluorophenyl)octahydroquinoxaline-1(2H)-carboxamide]
- anti-HBV activity (in words) ([1]; AML12HBV10 cells): loss of activity

SMILES: O=C(Nc1ccc(F)c(Cl)c1)c1cccc2c1OCCO2 [38017 (8)]
- EC50 (in words) [3]: sub-micromolar

SMILES: O=C(NCc1cccc(Cl)c1)N1CCNc2ccccc21 [Compound 44, N-(3-chlorobenzyl)-3,4-dihydroquinoxaline-1(2H)-carboxamide]
- anti-HBV activity (in words) ([1]; AML12HBV10 cells): reduced the activity

SMILES: O=C(Nc1ccc(F)c(Cl)c1)N1CC(CN2CCC(F)(F)CC2)N(C(=O)Nc2ccc(F)c(Cl)c2)c2ccccc21 (stereo not drawn) [Compound 98, N^1,N^4-bis(3-chloro-4-fluorophenyl)-2-((4,4-difluoropiperidin-1-yl)methyl)-2,3-dihydroquinoxaline-1,4-dicarboxamide]
- anti-HBV activity (in words) ([1]; AML12HBV10 cells): did not help to improve the activity significantly

SMILES: NC1CCN(C(=O)Nc2ccc(F)c(Cl)c2)c2ccccc21 (stereo not drawn) [Compound 28, 4-Amino-N-(3-chloro-4-fluorophenyl)-3,4-dihydroquinoline-1(2H)-carboxamide]
- anti-HBV activity (in words) ([1]; AML12HBV10 cells): no activity was observed
